Screening data deposited in PubChem by several laboratories.
LGR2 antag: Drosophila LGR2 receptor signaling inhibition. HEK293 LGR2, CRE-luciferase, bursicon-stimulated, 4 h. inhibition, % at 9.99 µM. actives 0.35% (n = 380,000);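 active means drop in luminescence signal, shown as inhibition above about 50% in the replicate tests, limit read from the data, passing the limit was not always enough; inconclusive means probably only some replicates passing the limit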;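 further: agonist challenge used bursicon conditioned medium at about half maximal strength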
TROY NFkB inh: inhibitors of TROY-dependent NF-kB signaling; Q293 LMP1-TROYcd NF-kB luciferase reporter, 4 h; inhibition, % at 10 µM; actives 0.98% (n = 360,000);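 active means compounds whose plate-normalised and pattern-corrected inhibition of the luciferase reporter signal at the single screening dose is 50% or more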
EWS-Fli block: inhibitors of EWS/Fli oncoprotein transcriptional activity. A673 NR0B1-luciferase reporter, viability-normalised. inhibition, % at 12.6 µM. actives 0.67% (n = 350,000). AID 651661;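 active means mean inhibition of at least 50% after viability correction, with every replicate also passing that limit; inconclusive means mean reaches 50% but only one of two replicates passes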;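 further: firefly luciferase signal divided by Alamar Blue viability fluorescence both relative to DMSO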
FN deposition inh: fibronectin deposition inhibition; AH1F fibroblasts, Alexa488-fibronectin deposition fluorescence, overnight; inhibition, % at 12.6 µM; actives 0.086% (n = 350,000);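 active means mean inhibition across replicates of 30% or more, regardless of how many single replicates reach that level; inconclusive means mean under 30% yet at least half of replicates reach 30%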;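 further: positive control wells lacked labelled fibronectin entirely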
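test system = AH1F fibroblasts assembling fluorescent fibronectin matrix | quantity = 10000 AH1F cells per well | buffer or medium = DMEM plus 2% serum, read in PBS | doses = single dose, pinned | incubation = 1 h cell attachment, overnight exposure to compound and label | detection = fluorescence at 485 nm excitation, 525 nm emission | read-out basis = inhibition from reduced deposited-fibronectin fluorescence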
TWEAK Fn14 block: TWEAK-Fn14 signaling inhibition; TWEAK-stimulated Fn14 reporter cells, luciferase luminescence, 8 h; inhibition, % at 10 µM; actives 2% (n = 360,000); AID 1159606; in the data active means inhibition above about 50%
Xi reactivation: X-chromosome reactivation activator; XiGFP mouse fibroblasts, % GFP-positive cells imaging, 3 d; cells co-treated with 5-aza-dC sensitizer; scaled so ellipticine positive control = 100%; activation, % at 7.58 µM; actives 0.055% (n = 360,000); AID 743238;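 active means mean normalized replicate activation at least 10% and every replicate at or above 10%; inconclusive means only one of the two criteria met; inactive means mean below 10% and not all replicates reach 10%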;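 further: 0% = median of on-plate neutral control wells and 100% = ellipticine 6 µM median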
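System: SV40-immortalized XiGFP fibroblast cells, line 68-5-11 / Incubation: 3-day compound exposure, then 15 min fixation at room temperature / Compound: single concentration per compound, delivered by pin transfer / Buffer or medium: DMEM plus 5-aza-dC sensitizer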
The depositor's hits bear a star; u = inconclusive; x = no result given. This is a sample that favours compounds with a hit; in the whole collection about 2.3% have one here.

SMILES	LGR2 antag	TROY NFkB inh	EWS-Fli block	FN deposition inh	TWEAK Fn14 block	Xi reactivation
Cc1noc(C)c1NC(=O)Nc1ccc2c(c1)C(=O)N([C@H](C)CO)C[C@H](C)[C@@H](CN(C)Cc1ccc(C(=O)O)cc1)OCCCC[C@@H](C)O2	21	x	2	x	x	-1
CCOC(=O)COc1ccc2ccccc2c1/C=C/[N+](=O)[O-]	105*	20	22	-4	32	0
O=C(C[C@@H]1CC[C@@H](NC(=O)Nc2ccc3c(c2)OCO3)[C@@H](CO)O1)NCc1ccc(F)cc1	-1	x	-8	x	x	0
COc1ccccc1OC(=O)c1cc2ccccc2oc1=O	-6	-27	-3	-2	-8	0
O=C1/C(=C/c2cccc([N+](=O)[O-])c2)CCc2ccccc21	-3	-39	x	2	93*	1
Cc1cc(=O)oc(C)c1C(=O)N1CCCc2ccccc21	x	12	x	-1	97*	x
COc1ccc2c3c(n(C)c2c1)[C@@H](CO)N(C(=O)CC1CC1)CC31CN(C(=O)C2CCC2)C1	-31	x	-4	x	x	0
Oc1ccccc1Nc1nc(NCc2ccco2)c2ccccc2n1	-20	13	10	-6	13	0
Cn1c(/C=C/c2ccc(Br)cc2)c([N+](=O)[O-])c(=O)n(C)c1=O	42	2	-1	x	63*	1
C[C@@H]1CCCCO[C@@H](CN(C)S(=O)(=O)c2ccccc2)[C@H](C)CN([C@@H](C)CO)C(=O)c2cc(NS(C)(=O)=O)ccc2O1	3	x	-3	x	x	0
O=S(=O)(C/C(=C/CO)S(=O)(=O)c1ccccc1)c1ccccc1	x	33	x	10	66*	x
COc1ccc(C(=O)O/N=C(\N)c2ccc(OC)c(OC)c2)c(OC)c1	x	-41	x	x	-6	x
COc1ccc(CCC(=O)Nc2cccc(S(=O)(=O)N3CCCCCC3)c2)cc1OC	13	25	18	4	31	0
COCC(=O)N1CC(=O)N2[C@H](C1)[C@@H](c1ccc(-c3cccnc3)cc1)[C@@H]2CO	x	x	x	-2	x	0
COC(=O)C[C@@H]1C[C@@H]2c3cc(NC(=O)Nc4ccc(F)cc4)ccc3O[C@@H]2[C@H](CO)O1	2	x	-1	4	x	0
Cc1cccc(N2CCN(C(=O)C3CCN(c4ncnc5c4nc4n5CCCCC4)CC3)CC2)c1C	u	65*	x	-2	80*	1
O=C(Nc1nc2ccc(F)cc2s1)c1cccc(S(=O)(=O)N2CCc3ccccc32)c1	3	33	-8	-2	57*	0
CC[C@H]1C/C=C\C[C@H](c2ccc(F)cc2)NC(=O)CCC(=O)N1	x	x	x	1	x	1
Cc1cc(C(=O)N/N=C/c2cccc(OC(=O)c3cccc(Br)c3)c2)n[nH]1	-1	-14	-38	x	-37	0
CCC(=O)Nc1ccc2c(c1)OC[C@@H](C)N(CC1CCCCC1)C[C@@H](C)[C@@H](OC)CN(C)C2=O	5	x	4	10	x	0
O=C(C[C@@H]1C=C[C@H](NC(=O)c2cccc(F)c2)[C@@H](CO)O1)NCc1ccc(Oc2ccccc2)cc1	0	x	-7	x	x	0
CC(C)(C)C(=O)N1CCc2cc(-c3csc(N)n3)ccc21	x	24	x	x	67*	x
N#CC1=C(N)C(C#N)(C#N)[C@H](c2cccnc2)[C@H]2CN(C(=O)OCc3ccccc3)CC=C12	9	-20	2	12	6	0
O=c1[nH]nc(-c2ccccc2)c2ccccc12	-1	-13	-5	-1	1	0
COc1ccc(NC(=O)c2ccc(-c3csc(C)n3)cc2)cc1	-43	-42	-98	-6	4	0
SMILES	LGR2 antag	TROY NFkB inh	EWS-Fli block	FN deposition inh	TWEAK Fn14 block	Xi reactivation
C[C@@H]1CN([C@@H](C)CO)C(=O)c2cc(C3=CCCCC3)cnc2O[C@H]1CN(C)Cc1ccccn1	-2	x	11	3	x	0
COc1ccc(-c2cc(C(F)F)n3ncc(C(=O)N4CCc5ccccc54)c3n2)cc1	-13	15	57*	30	8	0
CCc1ccc(-c2cn3nc(C)c(C)nc3n2)cc1	x	16	x	-7	60*	x
CC(NC(=O)CCNS(=O)(=O)c1cccc2nsnc12)c1ccccc1 (stereo unspecified)	-9	20	6	-2	54*	0
Cc1ccc2occ(/C=N/NC(=O)c3ccc(Cl)cc3)c(=O)c2c1	17	20	x	7	42	0
COc1ccc(/C(N)=N/OC(=O)CN(C)S(=O)(=O)c2ccc(C)cc2)cc1	9	17	9	0	68*	0
Cn1c(=O)c2ncn(CC(=O)Nc3ccc(N4CCOCC4)cc3)c2n(C)c1=O	14	2	x	-13	-9	x
COC(=O)[C@H]1[C@H](CO)[C@H]2Cn3c(ccc(-c4cccc(F)c4)c3=O)[C@H]2N1S(C)(=O)=O	15	x	3	x	x	0
C[C@@H]1CN([C@@H](C)CO)C(=O)Cc2cc(NC(=O)C3CCCCC3)ccc2O[C@H]1CN(C)C(=O)Nc1cccc2ccccc12	3	x	11	0	x	-1
Cc1cc(Br)ccc1NC(=O)CNC(=O)CSc1ncccn1	8	6	-2	0	9	0
Cn1cnc(S(=O)(=O)N2CC[C@@H]3[C@H]2c2cc(C#CC4CCCC4)ccc2N[C@@H]3CO)c1	3	x	-1	-10	x	0
COc1cc(/C=C/C(=O)c2ccc(C)c([N+](=O)[O-])c2)cc(OC)c1O	8	32	-27	x	69*	1
O=S(=O)(Nc1ccc(-n2cccc2)cc1)c1ccc(Cl)c(Cl)c1	9	55*	2	0	-26	0
COc1cccc(NC(=O)Nc2nc(SC(C)(C)C)ns2)c1	11	41	-44	0	77*	0
Nc1ncnc2c1ncn2[C@@H]1O[C@H](CO)[C@@H](O)[C@H]1O	-14	-2	-7	x	-57	0
COC(=O)c1cc(C(=O)N2CCN(c3cccc(Cl)c3)CC2)cc([N+](=O)[O-])c1	-5	14	51*	-8	-1	0
COc1cccc(C(=O)OCC(=O)NC23CC4CC(CC(C4)C2)C3)c1	-23	-13	5	x	-2	0
C[C@H](CO)N1C[C@H](C)[C@@H](CN(C)C(=O)NC2CCCCC2)Oc2c(NC(=O)c3ccc(-c4nccs4)cc3)cccc2C1=O	-7	x	9	19	x	-1
CCCNC(=O)N1C[C@@H]2[C@H](c3ccccc31)[C@H](CO)N2C(=O)Nc1ccc(F)cc1	-9	x	-2	-1	x	0
CC(=O)c1cc2c(C)c(C(=O)c3ccccc3)oc2cc1O	21	38	x	3	55*	0
Cc1cccc(CSC(Nc2ccc(F)cc2)=C(C#N)C#N)c1	u	48	x	1	64*	0
COc1ccc(C(CC(=O)c2ccc(C)cc2)Sc2ccccc2N)cc1 (stereo unspecified)	32	11	-2	-7	70*	0
